Results of several laboratories.
Each line is one published result; the experiments were not run side by side.
Organism: Severe acute respiratory syndrome coronavirus 2

SMILES | test | test system | setting | measurement | result
CCCCCCCCCCCCCCCCOCCCOP(=O)(O)OC[C@H]1O[C@@](C#N)(c2ccc3c(N)ncnn23)[C@H](O)[C@@H]1O | viral replication, inhibitor, qPCR | Vero C1008 | 48 h | EC90 | 730 nM
Fc1ccc(C(OCCN2CCN(CCCc3ccccc3)CC2)c2ccc(F)cc2)cc1 | viral replication, inhibitor | A549-ACE2 |  | IC50 | 6030 nM
O=C(/C=C/c1ccc(O)c(O)c1/C=C/c1ccc(O)c(O)c1)O[C@H](Cc1ccc(O)c(O)c1)C(=O)O | cytopathic effect, inhibitor | Vero C1008 | 1.562 µM | inhibition | 0%
Clc1ccc(C(OCCN2CCCCC2)c2ccccc2)cc1 (stereo not shown) | viral replication, inhibitor | A549-ACE2 |  | IC50 | 1510 nM
COC(=O)Nc1nc2cc(C3(O)c4ccccc4C(=O)N3c3cc(Cl)ccc3C)ccc2[nH]1 (stereo not shown) | viral replication, inhibitor | Vero C1008 | 1 µM | inhibition | 40.3%
COc1ccc(CCN(C)CCCC(C#N)(c2ccc(OC)c(OC)c2)C(C)C)cc1OC (stereo not shown) | viral replication, inhibitor | Huh-7 |  | IC50 | 534 nM
Cc1cc(NC(=O)c2cc3c(=O)n4cccc(C)c4nc3n2C)ccc1Br | viral replication | Vero | 10 µM | inhibition | 91.9%
CN(C)CCC=C1c2ccccc2CCc2ccccc21 | viral replication | Vero C1008 |  | IC50 | 2820 nM
[2H]C([2H])([2H])n1cc2cc(/N=c3\[nH]c(=O)n(Cc4ncn(C)n4)c(=O)n3Cc3cc(F)c(F)cc3F)c(Cl)cc2n1 | viral replication, inhibitor, qPCR |  | 48 h | EC50 | 18 nM
CCCCCCCCCCCCCCCCCCOCCOP(=O)(O)OC[C@H]1O[C@@](C#N)(c2ccc3c(N)ncnn23)[C@H](O)[C@@H]1O | viral replication, inhibitor, qPCR | Vero C1008 |  | EC50 | 300 nM
OC(CNCC(O)C1CCc2cc(F)ccc2O1)C1CCc2cc(F)ccc2O1 (stereo not shown) | viral replication, inhibitor | Huh-7 |  | IC50 | > 2000 nM
Cc1cc(C)c(N(C)CC(=O)Nc2nc(-c3ccccn3)c[nH]2)c(C)c1 | viral replication, inhibitor | Vero C1008 | 1 µM | inhibition | 50.7%
O=C(O)c1c(Nc2cccc(F)c2)[nH]c2cc(Cl)ccc2c1=O | viral entry, inhibitor | NCI-H1299 | pseudovirus | EC50 | 690 nM
COc1ccc2c(c1)c(CC(=O)O)c(C)n2C(=O)c1ccc(Cl)cc1 | plaque formation | Vero C1008 |  | EC50 | ~100000 nM
CCN(C(C)=O)c1cccc(-c2ccnc3c(C#N)cnn23)c1 | viral replication, inhibitor | Vero C1008 | 1 µM | inhibition | 42.1%
CC(CN1c2ccccc2Sc2ccccc21)N(C)C (stereo not shown) | viral replication | Vero C1008 |  | IC50 | 3160 nM
CCC(CC)COC(=O)[C@H](C)N[P@](=O)(OC[C@H]1O[C@@](C#N)(c2ccc3c(N)ncnn23)[C@H](O)[C@@H]1O)Oc1ccccc1 | viral replication, inhibitor, qPCR | Vero C1008 |  | EC50 | 1130 nM
O=C(O[C@@H]1Cc2c(O)cc(O)cc2O[C@@H]1c1cc(O)c(O)c(O)c1)c1cc(O)c(O)c(O)c1 | cytopathic effect, inhibitor | Vero C1008 | 3.125 µM | inhibition | 0%
CCC(CC)COC(=O)[C@H](C)N[P@](=O)(OC[C@H]1O[C@@](C#N)(c2ccc3c(N)ncnn23)[C@H](O)[C@@H]1O)Oc1ccccc1 | viral replication, inhibitor | Huh-7 |  | IC50 | 6 nM
Cn1c(C(=O)Nc2ccc3c(c2)OCCO3)cc2c(=O)n3ccccc3nc21 | viral replication | Vero | 10 µM | inhibition | 91.8%

SMILES | test | test system | setting | measurement | result
CN[C@@H](C)C(=O)N[C@H]1CN(C(=O)CC(C)C)CC[C@H]2CC[C@@H](C(=O)NC(c3ccccc3)c3ccccc3)N2C1=O | viral replication, inhibitor | Vero C1008 | 1 µM | inhibition | 54%
CC1=NN(c2ccccc2)C(=O)C1 | viral replication, inhibitor | Huh-7 |  | IC50 | > 2000 nM
COc1ccc(C[C@@H]2c3cc(Oc4cc(C[C@@H]5c6cc(O)c(OC)cc6CCN5C)ccc4O)c(OC)cc3CCN2C)cc1 | cytopathic effect, inhibitor | Vero C1008 | 50 µM | inhibition | 66.7%
N#C[C@@]1(c2ccc3c(N)ncnn23)O[C@H](CO)[C@@H](O)[C@H]1O | viral replication, inhibitor, qPCR | Vero C1008 |  | EC50 | 380 nM
CCC(CC)COC(=O)[C@H](C)N[P@](=O)(OC[C@H]1O[C@@](C#N)(c2ccc3c(N)ncnn23)[C@H](O)[C@@H]1O)Oc1ccccc1 | viral replication | Vero | 1 µM | inhibition | 95.2%
Cc1cccc(CN2CCN(C(c3ccccc3)c3ccc(Cl)cc3)CC2)c1 (stereo not shown) | viral replication | Vero C1008 |  | IC50 | 1350 nM
Cc1ccc(NC(=O)c2cc3c(=O)n4cccc(C)c4nc3n2C)cc1Cl | viral replication | Vero | 10 nM | inhibition | 25.8%
CCCCCCCCCCCCCCCCCCOC[C@H](COP(=O)(O)OC[C@H]1O[C@@](C#N)(c2ccc3c(N)ncnn23)[C@H](O)[C@@H]1O)OCc1ccccc1 | viral replication, inhibitor, qPCR | Vero C1008 | 48 h | EC90 | 160 nM
O=C(Nc1ccccc1F)c1cc2c(=O)n3ccccc3nc2n1Cc1ccccc1 | viral replication | Vero | 10 nM | inhibition | 50.8%
O=C(NC1CCN(CCCCC2(C(=O)NCC(F)(F)F)c3ccccc3-c3ccccc32)CC1)c1ccccc1-c1ccc(C(F)(F)F)cc1 | viral replication, inhibitor | Huh-7 |  | IC50 | 765 nM
OC(CCN1CCCCC1)(c1ccccc1)C1CCCCC1 (stereo not shown) | viral replication | Vero C1008 |  | IC50 | 8910 nM
Cn1c(C(=O)Nc2ccc(Cl)cc2)cc2c(=O)n3ccccc3nc21 | viral replication | Vero | 1 nM | inhibition | 5.41%
CCC(C)(C)C(=O)O[C@H]1C[C@@H](C)C=C2C=C[C@H](C)[C@H](CC[C@@H]3C[C@@H](O)CC(=O)O3)[C@H]21 | viral replication, inhibitor | Huh-7 |  | IC50 | > 2000 nM
OCCN1CCN(CCCN2c3ccccc3C=Cc3ccccc32)CC1 | viral replication | Vero C1008 |  | IC50 | 10000 nM
CCOC(=O)c1ncc2[nH]c3cccc(OC(C)C)c3c2c1C | viral replication, inhibitor | Vero C1008 | 1 µM | inhibition | 40.6%
C=C[C@@](C)(/C=C/c1ccc(O)cc1)CCC=C(C)C | cytopathic effect | Vero C1008 | 25 µM | inhibition | 0%
CCOC(=O)c1[nH]c2cc(OC)c(OC)cc2c1CCN1CCN(c2ccccc2)CC1 | viral replication, inhibitor | Vero C1008 | 1 µM | inhibition | 52.8%
CCCN(CCC)CCc1ccc(OC)c(OCCc2ccccc2)c1 | viral replication, inhibitor | A549-ACE2 |  | IC50 | 1410 nM
CC(C)=CCc1c(O)ccc(C(=O)/C=C/c2ccc(O)cc2)c1O | cytopathic effect | Vero C1008 | 100 µM | inhibition | 90%
Cc1cccc(C)c1OCC(=O)N[C@@H](Cc1ccccc1)[C@@H](O)C[C@H](Cc1ccccc1)NC(=O)[C@H](C(C)C)N1CCCNC1=O | viral replication, inhibitor | Vero C1008 |  | EC50 | < 100000 nM
